Read-outs that look alike come from different tables or passages of the source.
Legend:
WT rKv2.1 = test: Two-electrode voltage-clamp of WT rKv2.1 in Xenopus oocytes; format: cell-based, rat; conditions: 1 µM toxin; 300-ms depolarization to 0 mV, holding −90 mV, tail −60 mV
[1] = system: rNav1.2a/Kv2.1 VSD IV paddle chimera; format: cell-based, rat
rNav1.2a = conditions: cited from earlier work
[2] = system: rNav1.2a/Kv2.1 VSD IV paddle chimera; conditions: electrophysiology; ref Bosmans et al., 2008; cited from earlier work
[3] = system: rNav1.2a/Kv2.1 VSD II paddle chimera; conditions: ref Bosmans et al., 2008; cited from earlier work
[4] = target: rNav1.2a/Kv2.1 VSD IV chimera R1629A; conditions: read-out: apparent KD, VSD IV chimera R1629A, ref Bosmans et al., 2008; cited from earlier work
[5] = target: rNav1.2a/Kv2.1 VSD IV chimera L1630A; conditions: read-out: apparent KD, VSD IV chimera L1630A, ref Bosmans et al., 2008; cited from earlier work
[6] = system: isolated rNav1.2a VSD II paddle motif; test: SPR with immobilized rNav1.2a VSD II paddle peptide; format: binding, rat; conditions: up to 20 µM toxin, 25°C
[7] = system: rNav1.2a/Kv2.1 VSD IV R1629A/L1630A paddle chimera; format: cell-based, rat; conditions: 100 nM AaHII; holding −10 mV, 300-ms step after −150 mV, tail −150 mV
[8] = system: isolated rNav1.2a VSD IV paddle motif; test: SPR with immobilized rNav1.2a VSD IV paddle peptide; format: binding, rat; conditions: 50 fmol peptide, heterogeneous ligand model, n = 3
Outline: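 Biotinylated synthetic VSD IV paddle peptide (~50 fmol) captured on neutravidin amine-coupled to a CM5 chip. Run at 25°C in 50 mM phosphate, pH 7.2. Toxin at 15–2,000 nM injected at 20 µl/min after a steady baseline; control flow cell subtracted; regenerated with 1 M NaCl (15 s, 30 µl/min). Bulk signal excluded, then fitted to a two-site heterogeneous ligand model; n = 3, mean ± SD.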

[9] = system: rNav1.2a/Kv2.1 VSD II paddle chimera; format: cell-based, rat
Nav channel = conditions: ref Crest et al., 1992; cited from earlier work
Kv1.1 = conditions: ref Crest et al., 1992; cited from earlier work
Kv1.3 = conditions: ref Crest et al., 1992; cited from earlier work
[10] = SPR, Biacore T200, 25°C, pH 7.2, 15–2,000 nM, mean ± SD

With “AaHI: α-scorpion toxin from Androctonus australis Hector” the “effect on WT Kv2.1 K^+ current” value (WT rKv2.1) was “insensitive”, the “voltage-dependent K^+ current inhibition, VSD IV paddle chimera” value ([1]; 100 nM toxin, 300-ms depolarization, holding −90 mV) was “robust voltage-dependent K^+ current inhibition” and the “depolarizing shift in midpoint (V1/2), VSD IV paddle chimera” value ([1]; 100 nM toxin, Boltzmann fit, n = 3, holding −90 mV, tail −60 mV) was roughly 15 mV.

In the case of “AaHII: α-scorpion toxin from Androctonus australis Hector”, the Kd (rNav1.2a; read-out: affinity for WT rNav1.2a, WT rNav1.2a, ref Wang et al., 2011) is listed as roughly 5 nM, the “binding to VSD IV paddle (rNav1.2a/Kv2.1 chimeras)” value [2] is listed as “shown to bind to the VSD IV paddle motif in rNav1.2a” and the “interaction with rNav1.2a/Kv2.1 VSD II paddle chimera” value [3] is listed as “no interaction was observed”. The Kd [4] was 235 ± 24 nM, the Kd [5] was 205 ± 23 nM and the “SPR effect on VSD II paddle motif at high toxin concentration” value [6] was “did not notice an effect”. The “inhibition of WT rNav1.2a/Kv2.1 VSD IV chimera compared with double mutant” value ([1]; 100 nM AaHII) was “influenced to a much lesser extent”, the “inhibition of R1629A/L1630A double mutant chimera” value [7] was “strongly inhibits the double mutant” and the “dissociation rate constant kd1” value [8, 10] was 0.000979 ± 0.00014 s⁻¹. The “dissociation rate constant kd2” value [8, 10] was 0.0281 ± 0.0058 s⁻¹, the “high affinity KD1 (kd1/ka1)” value [8, 10] was 479 ± 241 nM and the RUmax1 ([8]; high affinity site) was 135. For the same molecule, the RUmax2 ([8]; lower affinity site) was 23.

With “CssIV: β-scorpion toxin from Centruroides suffusus suffusus” the “influence on VSD IV chimera” value ([1]; 1 µM toxin, n = 3, holding −90 mV, tail −60 mV) was “does not influence the VSD IV chimera”, the “depolarizing shift in V1/2, VSD II chimera” value ([9]; 1 µM toxin, Boltzmann fit, n = 3, holding −90 mV, tail −60 mV) was roughly 14 mV and the “V1/2 in the presence of toxin, VSD II chimera” value ([9]; 1 µM toxin, control 33 ± 2 mV, mean ± SEM, n = 3, holding −90 mV, tail −60 mV) was 47 ± 1 mV. For the same molecule, the “concentration required to begin inhibiting the rNav1.2a/Kv2.1 VSD II paddle chimera” value ([9]; Xenopus oocytes, ∼22°C) was 1 µM.

In the case of kaliotoxin [KTX], the “influence on Nav channel function” value (Nav channel) is given as “does not influence Nav channel function”, the Kv1.1 pore block (Kv1.1) is given as “blocks” and the Kv1.3 pore block (Kv1.3) is given as “blocks”.

B1: TsVII: β-scorpion toxin from the Brazilian scorpion Tityus serrulatus (protein, UniProt P15226 21-81, looked up)
Beta-mammal/insect toxin Ts1: KEGYLMDHEGCKLSCFIRPSGYCGRECGIKKGSSGYCAWPACYCYGLPNWVKVWDRATNKC
modifications: ends and bridges not checked
For B1, the Kd (rNav1.2a; read-out: apparent KD, rNav1.2a, ref Bosmans et al., 2008) is listed as 25 to 121 nM and the “binding to VSD IV paddle (rNav1.2a/Kv2.1 chimeras)” value [2] is listed as “can also bind to the VSD IV paddle”.

Source: publication PMC4306711 (The Journal of General Physiology, 2015)
